Laboratory results published in ChEMBL document CHEMBL1137534, “Synthesis and screening for acetylcholinesterase inhibitor activity of some novel 2-butyl-1,3-diaza-spiro[4,4]non-1-en-4-ones: derivatives of irbesartan key intermediate” (Bioorg Med Chem, 2007).
pIC50: −log10 of the molar value.

How the values were obtained:
[1] = target: T1, Acetylcholinesterase (Rattus norvegicus, UniProt P37136); assay: Inhibition of Wistar rat brain AChE by Ellman colorimetric assay
T1 sequence (P37136 whole entry): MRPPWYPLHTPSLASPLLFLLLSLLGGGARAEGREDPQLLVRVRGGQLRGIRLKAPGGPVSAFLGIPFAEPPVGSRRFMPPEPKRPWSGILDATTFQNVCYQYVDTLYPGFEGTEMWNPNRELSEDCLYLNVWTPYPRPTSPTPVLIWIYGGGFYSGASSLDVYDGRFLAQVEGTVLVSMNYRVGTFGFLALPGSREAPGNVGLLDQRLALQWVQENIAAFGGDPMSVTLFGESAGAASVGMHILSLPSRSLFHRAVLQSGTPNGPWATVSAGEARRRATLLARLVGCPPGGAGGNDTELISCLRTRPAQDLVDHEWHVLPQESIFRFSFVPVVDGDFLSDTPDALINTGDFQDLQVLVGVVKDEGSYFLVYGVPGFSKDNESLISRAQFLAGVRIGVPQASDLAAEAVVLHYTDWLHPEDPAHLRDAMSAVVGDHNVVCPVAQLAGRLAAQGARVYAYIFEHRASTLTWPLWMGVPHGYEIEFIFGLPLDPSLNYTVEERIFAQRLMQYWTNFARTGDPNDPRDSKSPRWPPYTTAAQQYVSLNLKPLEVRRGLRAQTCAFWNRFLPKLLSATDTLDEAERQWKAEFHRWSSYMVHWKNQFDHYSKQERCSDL
Outline: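 Rat brain homogenate as the enzyme source. Ellman method with DTNB and 1.0 mM acetylthiocholine at 37 °C. Enzyme, buffer, DTNB and inhibitor were preincubated 10 min before substrate was added. Absorbance at 412 nm was read every 1 min for 10 min. Inhibitor range was 0–200 nM. IC50 is the concentration giving 50% inhibition; duplicate means.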

[2] = target: Acetylcholinesterase (Homo sapiens, UniProt P22303); assay: Inhibition of human serum AChE by Ellman colorimetric assay
Sequence of Acetylcholinesterase (Homo sapiens, UniProt P22303) (P22303 whole entry): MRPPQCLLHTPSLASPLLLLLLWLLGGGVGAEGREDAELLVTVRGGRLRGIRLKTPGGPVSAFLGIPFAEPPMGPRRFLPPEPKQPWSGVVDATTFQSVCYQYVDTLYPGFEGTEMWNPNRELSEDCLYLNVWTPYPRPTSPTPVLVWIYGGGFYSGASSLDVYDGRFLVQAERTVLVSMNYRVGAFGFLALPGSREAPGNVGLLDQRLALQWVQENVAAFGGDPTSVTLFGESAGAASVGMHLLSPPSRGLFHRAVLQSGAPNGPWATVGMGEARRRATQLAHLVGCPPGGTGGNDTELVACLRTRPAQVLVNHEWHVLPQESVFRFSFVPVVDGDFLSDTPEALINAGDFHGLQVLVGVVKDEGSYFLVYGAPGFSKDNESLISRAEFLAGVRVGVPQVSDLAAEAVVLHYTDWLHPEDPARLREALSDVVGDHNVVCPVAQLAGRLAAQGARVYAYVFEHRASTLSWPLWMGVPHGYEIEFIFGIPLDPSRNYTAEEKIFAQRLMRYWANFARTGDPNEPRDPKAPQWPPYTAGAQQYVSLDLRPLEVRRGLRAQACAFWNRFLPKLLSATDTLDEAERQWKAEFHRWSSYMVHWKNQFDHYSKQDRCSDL
Outline: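 Crude AChE was the supernatant of fresh volunteer blood mixed with 3.8% trisodium citrate (9:1) and spun at 3000 rpm, 0 °C, 20 min. Ellman assay with DTNB and 1.0 mM acetylthiocholine at 37 °C, after 10 min preincubation with inhibitor. A412 was followed over 10 min. Inhibitor range was 0–200 nM. IC50 is the 50% inhibition point; duplicate means.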

[3] = target: Acetylcholinesterase (Electrophorus electricus, UniProt O42275); assay: Inhibition of electric eel AChE by Ellman colorimetric assay
Sequence of Acetylcholinesterase (Electrophorus electricus, UniProt O42275) (O42275 whole entry): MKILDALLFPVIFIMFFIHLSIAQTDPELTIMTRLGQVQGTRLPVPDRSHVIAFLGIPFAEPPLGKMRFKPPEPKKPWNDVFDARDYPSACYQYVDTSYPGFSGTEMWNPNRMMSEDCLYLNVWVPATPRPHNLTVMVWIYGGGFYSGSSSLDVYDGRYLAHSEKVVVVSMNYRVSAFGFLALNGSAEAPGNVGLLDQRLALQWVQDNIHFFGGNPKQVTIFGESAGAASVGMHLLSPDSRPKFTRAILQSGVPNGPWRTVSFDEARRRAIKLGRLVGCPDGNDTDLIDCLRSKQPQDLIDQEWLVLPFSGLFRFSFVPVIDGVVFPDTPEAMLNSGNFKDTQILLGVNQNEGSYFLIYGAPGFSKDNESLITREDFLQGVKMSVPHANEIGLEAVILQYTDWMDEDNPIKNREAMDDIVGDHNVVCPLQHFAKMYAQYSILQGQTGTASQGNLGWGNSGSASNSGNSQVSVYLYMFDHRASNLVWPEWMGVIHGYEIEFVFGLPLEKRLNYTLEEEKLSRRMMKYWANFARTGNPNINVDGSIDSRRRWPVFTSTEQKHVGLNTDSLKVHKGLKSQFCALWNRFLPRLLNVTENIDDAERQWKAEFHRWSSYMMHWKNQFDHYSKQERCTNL
Outline: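 Electric eel AChE stock was kept frozen in 0.1 M KH2PO4 (pH 8). Assay used phosphate buffer pH 8.0, DTNB and 1.0 mM acetylthiocholine at 37 °C, after 10 min enzyme–inhibitor preincubation. A412 was read at 1-min intervals for 10 min. Inhibitor range was 0–200 nM. IC50 was taken at 50% inhibition; duplicates, mean reported.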

Compound: CCCCC1=NC2(CCCC2)C(=O)N1Cc1ccc([N+](=O)[O-])cc1
- pIC50 [1]: 6.87
- pIC50 [2]: 6.87
- pIC50 [3]: 6.83

Compound: CCCCC1=NC2(CCCC2)C(=O)N1Cc1ccc(-c2ccccc2C(=O)OC)cc1
- pIC50 [1]: 6.61
- pIC50 [2]: 6.62
- pIC50 [3]: 6.63

Compound: CCCCC1=NC2(CCCC2)C(=O)N1Cc1cc2c(cc1C)OCO2
- pIC50 [1]: 6.67
- pIC50 [2]: 6.64
- pIC50 [3]: 6.67

Compound: CCCCC1=NC2(CCCC2)C(=O)N1Cc1ccc(-c2ccccc2C#N)cc1
- pIC50 [1]: 7.05
- pIC50 [2]: 7.08
- pIC50 [3]: 7.05

Compound: CCCCC1=NC2(CCCC2)C(=O)N1Cc1ccc(-c2ccccc2C(=O)OC(C)(C)C)cc1
- pIC50 [1]: 6.57
- pIC50 [2]: 6.57
- pIC50 [3]: 6.56

Compound: CCCCC1=NC2(CCCC2)C(=O)N1Cc1ccc(Br)cc1
- pIC50 [1]: 7.15
- pIC50 [2]: 7.15
- pIC50 [3]: 7.17

Compound: CCCCC1=NC2(CCCC2)C(=O)N1Cc1cc(OC)c(OC)cc1Br
- pIC50 [1]: 7.11
- pIC50 [2]: 7.08
- pIC50 [3]: 7.10

Compound: CCCCC1=NC2(CCCC2)C(=O)N1CCN1C(=O)c2ccccc2C1=O
- pIC50 [1]: 6.63
- pIC50 [2]: 6.64
- pIC50 [3]: 6.60

Compound: CCCCC1=NC2(CCCC2)C(=O)N1CC(=O)c1ccc(Cl)cc1
- pIC50 [1]: 6.55
- pIC50 [2]: 6.54
- pIC50 [3]: 6.55

Compound: CN(C)C(=O)Oc1cccc([N+](C)(C)C)c1 [NEOSTIGMINE BROMIDE]
- pIC50 [1]: 7.46
- pIC50 [3]: 7.32
